Experimental data: PMC6136361 (Journal of Enzyme Inhibition and Medicinal Chemistry, 2018)
Values joined by “and” are separate entries in the source; they are usually repeats but may differ in a detail not shown here. Equal values may be shown once. Read-outs that look alike come from different tables or passages of the source.

Experiments:
HCT-116 cells = assay: Cytotoxicity, Sulforhodamine-B; format: cell-based; details: Homo sapiens
Outline: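 SRB viability: cells seeded at 5 × 10^4–10^5/well and left to attach 24 h. Test compound (DMSO, diluted in saline) at 0.001–100 µM for 48 h, four wells per concentration; vehicle-only controls. Fixed cold 50% TCA 1 h at 4 °C, stained 0.4% SRB in 1% acetic acid 30 min, dye solubilised in 10 mM tris base pH 10.5, OD 564 nm. Survival fraction = OD treated/OD control; IC50 from survival-concentration plot; repeated three times.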

HepG-2 cells [1] = assay: Cytotoxicity, Sulforhodamine-B; format: cell-based, human; details: for IC50: Homo sapiens
p53 = assay: ELISA immunoassay of p53 level in HepG-2 cells; format: cell-based, human; details: HepG-2, at IC50, 24 h
β-tubulin = β-tubulin (Homo sapiens, UniProt P07437); assay: β-tubulin polymerization inhibition assay; format: cell-based; details: for %β-TUB polymerization inhibition: at their IC50 values on HepG-2 cells; for β-tubulin polymerization inhibition: at their IC50 values, HepG-2 cells
HepG-2 cells [2] = assay: FITC-annexin V / PI staining for apoptosis; format: cell-based, human; details: HepG-2, at IC50, 24 h; for late apoptotic cells percentage (Q2): control 0.34%
caspase-3 = assay: ELISA immunoassay of active caspase-3 level in HepG-2 cells; format: cell-based, human; details: HepG-2, at IC50, 24 h
caspase-7 = assay: ELISA immunoassay of active caspase-7 level in HepG-2 cells; format: cell-based, human; details: HepG-2, at IC50, 24 h
Bcl-2 = assay: ELISA immunoassay of Bcl-2 level in HepG-2 cells; format: cell-based, human; details: HepG-2, at IC50, 24 h
VEGFR-2 = VEGFR-2 (Homo sapiens, UniProt P35968); assay: biochemical; format: biochemical
Bax = assay: ELISA immunoassay of Bax level in HepG-2 cells; format: cell-based, human; details: for Bax level, fold increase compared to the control: HepG-2, at IC50, 24 h
HepG-2 cells [3] = assay: DNA-flow cytometry cell cycle analysis; format: cell-based, human; details: HepG-2, at IC50, 24 h; for apoptotic sub-G1 cell population: control 0.10%
Outline: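 HepG-2 cells exposed to test compound for 24 h, with an untreated control. Cells washed twice in ice-cold PBS, pelleted, fixed in ice-cold 70% ethanol, treated with 0.1 mg/mL RNase and stained with propidium iodide. DNA content measured by flow cytometry to give cell-cycle phase distribution. Fold change versus control; mean ± SEM, n = 4, one-way ANOVA with Tukey test.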

[4] = HCT-116, 48 h, read-out: IC50 HCT-116
[5] = HepG2, 48 h, read-out: IC50 HepG-2
[6] = HepG2, read-out: Experimental cytotoxicity pIC50 (converted)

β-tubulin, sequence (P07437 whole entry): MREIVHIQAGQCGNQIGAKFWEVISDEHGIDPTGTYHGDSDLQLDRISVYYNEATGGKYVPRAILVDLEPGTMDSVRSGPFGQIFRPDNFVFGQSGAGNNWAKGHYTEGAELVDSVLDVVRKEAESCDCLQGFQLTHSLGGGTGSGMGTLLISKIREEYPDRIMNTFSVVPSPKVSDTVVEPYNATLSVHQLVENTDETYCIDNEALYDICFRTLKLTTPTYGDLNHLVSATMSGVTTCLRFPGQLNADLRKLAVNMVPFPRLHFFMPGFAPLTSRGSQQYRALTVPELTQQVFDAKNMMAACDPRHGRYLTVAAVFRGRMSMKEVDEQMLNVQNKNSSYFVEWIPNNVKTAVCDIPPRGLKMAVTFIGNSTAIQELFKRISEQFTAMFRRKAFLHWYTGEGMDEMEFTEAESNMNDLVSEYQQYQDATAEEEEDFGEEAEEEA
β-tubulin, sequence (P68363 whole entry partner): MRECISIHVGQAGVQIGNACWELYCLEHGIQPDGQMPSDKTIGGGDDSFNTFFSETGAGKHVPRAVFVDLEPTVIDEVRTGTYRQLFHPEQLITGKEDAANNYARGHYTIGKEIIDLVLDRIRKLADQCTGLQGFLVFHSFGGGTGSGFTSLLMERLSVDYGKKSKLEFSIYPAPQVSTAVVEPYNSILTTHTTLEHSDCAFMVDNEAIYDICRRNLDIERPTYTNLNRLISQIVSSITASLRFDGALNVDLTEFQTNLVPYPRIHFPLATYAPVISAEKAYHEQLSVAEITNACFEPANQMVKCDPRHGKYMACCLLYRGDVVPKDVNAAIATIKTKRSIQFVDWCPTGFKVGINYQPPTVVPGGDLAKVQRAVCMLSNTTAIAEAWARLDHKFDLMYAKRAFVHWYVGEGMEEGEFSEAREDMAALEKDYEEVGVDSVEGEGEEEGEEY
VEGFR-2, sequence (P35968 20-1356): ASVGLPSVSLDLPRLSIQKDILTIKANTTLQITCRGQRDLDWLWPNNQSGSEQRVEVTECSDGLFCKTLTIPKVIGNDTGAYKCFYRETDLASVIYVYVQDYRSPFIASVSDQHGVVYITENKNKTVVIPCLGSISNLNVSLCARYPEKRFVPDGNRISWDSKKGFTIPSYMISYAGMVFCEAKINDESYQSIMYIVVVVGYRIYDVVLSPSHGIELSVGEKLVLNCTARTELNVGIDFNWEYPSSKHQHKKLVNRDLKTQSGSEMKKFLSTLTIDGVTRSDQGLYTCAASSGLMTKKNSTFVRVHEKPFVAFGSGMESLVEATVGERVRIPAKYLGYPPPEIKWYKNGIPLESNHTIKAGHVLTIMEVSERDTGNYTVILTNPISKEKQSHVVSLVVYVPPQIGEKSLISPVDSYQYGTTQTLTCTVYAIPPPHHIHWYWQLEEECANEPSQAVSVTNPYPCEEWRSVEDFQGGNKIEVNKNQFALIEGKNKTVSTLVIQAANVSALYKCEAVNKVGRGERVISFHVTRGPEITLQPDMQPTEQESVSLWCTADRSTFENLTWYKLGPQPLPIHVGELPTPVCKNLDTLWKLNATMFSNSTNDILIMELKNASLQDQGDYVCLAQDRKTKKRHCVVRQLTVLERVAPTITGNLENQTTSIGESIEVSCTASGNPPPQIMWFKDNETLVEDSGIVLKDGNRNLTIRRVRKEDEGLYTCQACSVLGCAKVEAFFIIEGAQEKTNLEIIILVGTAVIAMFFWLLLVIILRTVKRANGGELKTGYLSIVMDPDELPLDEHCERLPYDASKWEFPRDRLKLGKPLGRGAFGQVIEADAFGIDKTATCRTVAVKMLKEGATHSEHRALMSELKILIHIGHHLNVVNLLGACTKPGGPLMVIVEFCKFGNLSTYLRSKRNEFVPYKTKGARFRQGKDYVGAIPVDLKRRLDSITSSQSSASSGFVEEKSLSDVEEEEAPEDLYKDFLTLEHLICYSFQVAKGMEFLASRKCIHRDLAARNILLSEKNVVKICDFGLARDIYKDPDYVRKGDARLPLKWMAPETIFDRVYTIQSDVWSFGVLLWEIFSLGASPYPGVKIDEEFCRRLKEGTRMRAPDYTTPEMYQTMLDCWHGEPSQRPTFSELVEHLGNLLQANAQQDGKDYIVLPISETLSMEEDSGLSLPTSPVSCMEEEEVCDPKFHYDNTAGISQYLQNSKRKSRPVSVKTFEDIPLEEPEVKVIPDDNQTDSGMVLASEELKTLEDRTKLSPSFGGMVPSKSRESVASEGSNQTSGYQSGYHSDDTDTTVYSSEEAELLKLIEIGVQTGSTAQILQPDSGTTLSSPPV

SMILES	IC50 (HCT-116 cells; [4]) [µM]	IC50 (HepG-2 cells [1]; [5]) [µM]	IC50 (HepG-2 cells [1]; HepG2, read-out: HepG-2 IC50) [µM]	IC50 (VEGFR-2) [µM]	IC50 (HepG-2 cells [1]; [6]) [µM]	also measured
COc1ccc(NC(=O)c2c(Nc3ccccc3)sc(C#N)c2NC(=O)CNc2ccccc2)cc1 [Compound 4, 5-Cyano-N-(4-methoxyphenyl)-2-phenylamino-4-(2-phenylamino-acetamido)thiophene-3-carboxamide]	64.1 ± 7.51	74.3 ± 5.98	–	–	–	–
COc1ccc(NC(=O)c2c(Nc3ccccc3)sc(C#N)c2NC(=O)CNc2ccc(Cl)cc2)cc1 [Compound 5, 4-[2-(4-Chlorophenyl)aminoacetamido]-5-cyano-N-(4-methoxyphenyl)-2-phenylaminothiophene-3-carboxamide]	7.83 ± 0.61	1.92 ± 0.12	1.92	–	–	p53 protein level, fold increase compared with the control (p53): about 3.4 fold; %β-TUB polymerization inhibition (β-tubulin): 72.61 ± 0.14%; β-tubulin polymerization inhibition (β-tubulin): 72% and 73%; early apoptosis fold increase vs control (HepG-2 cells [2]): 8 fold; late apoptosis fold increase vs control (HepG-2 cells [2]): 23 fold; late apoptotic cells percentage (Q2) (HepG-2 cells [2]): 7.85%; early apoptotic cells percentage (Q4) (HepG-2 cells [2]; control 0.72%): 5.47%; caspase-3 level, fold increase compared to the control (caspase-3): about 11.2 fold; caspase-7 level, fold increase compared to the control (caspase-7): ~6.9 fold; Bcl-2 level, fold decrease compared to the control (Bcl-2): 2.2 fold; fold more potent than Sorafenib against VEGFR-2 (VEGFR-2): 4 fold; fold higher cytotoxicity than Sorafenib (HepG-2 cells [1]; HepG-2 cells): 2.31 fold and 2.3 fold; Bax/Bcl-2 ratio, fold elevation compared to the control (Bax; HepG-2, at IC50): 30 fold; Bax level, fold increase compared to the control (Bax): 6.6 fold; G2/M arrest, fold increase compared to the control (HepG-2 cells [3]): about 2 fold; apoptotic sub-G1 cell population (HepG-2 cells [3]): 8.23%
COc1ccc(NC(=O)c2c(Nc3ccccc3)sc(C#N)c2NC(=O)CNc2ccc(Br)cc2)cc1 [Compound 6, 4-[2-(4-Bromophenyl)amino-acetamido]-5-cyano-N-(4-methoxyphenyl)-2-phenylaminothiophene-3-carboxamide]	3.13 ± 0.21	3.51 ± 0.22	3.51	0.93 ± 0.19	3.5	–
COc1ccc(NC(=O)c2c(Nc3ccccc3)sc(C#N)c2NC(=O)CNc2ccc(C)cc2)cc1 [Compound 7, 5-Cyano-N-(4-methoxyphenyl)-2-phenylamino-4-[2-(4-methylphenyl)amino-acetamido]thiophene-3-carboxamide]	18.4 ± 1.23	24.3 ± 1.96	–	–	24	–
COc1ccc(NC(=O)c2c(Nc3ccccc3)sc(C#N)c2NC(=O)CNc2ccc(O)cc2)cc1 [Compound 8, 5-Cyano-N-(4-methoxyphenyl)-4-[2-(4-hydroxyphenyl)amino-acetamido]-2-phenylaminothiophene-3-carboxamide]	16.2 ± 1.52	10.4 ± 1.08	–	–	10.4	–
COc1ccc(NCC(=O)Nc2c(C#N)sc(Nc3ccccc3)c2C(=O)Nc2ccc(OC)cc2)cc1 [Compound 9, 5-Cyano-N-(4-methoxyphenyl)-4-[2-(4-methoxyphenyl)amino-acetamido]-2-phenylaminothiophene-3-carboxamide]	21.4 ± 1.92	14.3 ± 1.23	–	–	14	–
COc1ccc(NC(=O)c2c(Nc3ccccc3)sc(C#N)c2NC(=O)CNc2ccc([N+](=O)[O-])cc2)cc1 [Compound 10, 5-Cyano-N-(4-methoxyphenyl)-4-[2-(4-nitrophenyl)aminoacetamido]-2-phenylaminothiophene-3-carboxamide]	5.12 ± 0.42	9.71 ± 0.86	9.71	3.92 ± 0.16	9.7	–
COc1ccc(NC(=O)c2c(Nc3ccccc3)sc(C#N)c2NC(=O)CNc2ccccc2Cl)cc1 [Compound 11, 5-Cyano-N-(4-methoxyphenyl)-4-[2-(2-chlorophenyl)aminoacetamido]-2-phenylaminothiophene-3-carboxamide]	52.2 ± 5.54	31.3 ± 3.61	–	–	–	–
COc1ccc(NC(=O)c2c(Nc3ccccc3)sc(C#N)c2NC(=O)CNc2ccccc2[N+](=O)[O-])cc1 [Compound 12, 5-Cyano-N-(4-methoxyphenyl)-4-[2-(2-nitrophenyl)amino-acetamido]-2-phenylaminothiophene-3-carboxamide]	60.1 ± 7.41	43.3 ± 4.23	–	–	–	–
COc1ccc(NC(=O)c2c(Nc3ccccc3)sc(C#N)c2NC(=O)CNc2ccc(OC)c(OC)c2)cc1 [Compound 13, 5-Cyano-N-(4-methoxyphenyl)-4-[2-(3,4-dimethoxyphenyl)amino-acetamido]-2-phenylaminothiophene-3-carboxamide]	10.3 ± 1.31	15.2 ± 1.62	–	–	15.2	–
COc1ccc(NC(=O)c2c(Nc3ccccc3)sc(C(=O)NN=Cc3ccccc3)c2NC(C)=O)cc1 [Compound 16, 4-Acetamido-5-(2-benzylidenehydrazinocarbonyl)-N-(4-methoxyphenyl)-2-phenylaminothiophene-3-carboxamide]	19.2 ± 1.46	21.4 ± 2.91	–	–	21	–
COc1ccc(NC(=O)c2c(Nc3ccccc3)sc(C(=O)NN=Cc3ccc(Cl)cc3)c2NC(C)=O)cc1 [Compound 17, 4-Acetamido-5-[2-(4-chlorobenzylidene)hydrazinocarbonyl]-N-(4-methoxyphenyl)-2-phenylaminothiophene-3-carboxamide]	9.24 ± 1.02	9.5 ± 0.86	9.5	5.91 ± 0.23	9.5	–
COc1ccc(NC(=O)c2c(Nc3ccccc3)sc(C(=O)NN=Cc3ccc(Br)cc3)c2NC(C)=O)cc1 [Compound 18, 4-Acetamido-5-[2-(4-bromobenzylidene)hydrazinocarbonyl]-N-(4-methoxyphenyl)-2-phenylaminothiophene-3-carboxamide]	7.41 ± 0.62	10.1 ± 1.12	–	–	10.4	–
COc1ccc(NC(=O)c2c(Nc3ccccc3)sc(C(=O)NN=Cc3ccc(C)cc3)c2NC(C)=O)cc1 [Compound 19, 4-Acetamido-5-[2-(4-methylbenzylidene)hydrazinocarbonyl]-N-(4-methoxyphenyl)-2-phenylaminothiophene-3-carboxamide]	21.4 ± 1.82	12.2 ± 1.31	–	–	12.2	–
COc1ccc(C=NNC(=O)c2sc(Nc3ccccc3)c(C(=O)Nc3ccc(OC)cc3)c2NC(C)=O)cc1 [Compound 20, 4-Acetamido-5-[2-(4-methoxybenzylidene)hydrazinocarbonyl] -N-(4-methoxyphenyl)-2-(phenylamino)thiophene-3-carboxamide]	3.12 ± 0.31	4.96 ± 0.45	4.96	1.71 ± 0.21	8.7	–
COc1ccc(NC(=O)c2c(Nc3ccccc3)sc(C(=O)NN=Cc3ccc(OC)c(O)c3)c2NC(C)=O)cc1 [Compound 21, 4-Acetamido-5-[2-(3-hydroxy-4-methoxybenzylidene) hydrazinocarbonyl]-N-(4-methoxyphenyl)-2-phenylaminothiophene-3-carboxamide]	4.32 ± 0.11	2.61 ± 0.12	2.61	1.29 ± 0.13	–	p53 protein level, fold increase compared with the control (p53): ~1.7 fold; %β-TUB polymerization inhibition (β-tubulin): 85.95 ± 0.21%; β-tubulin polymerization inhibition (β-tubulin): 86%; early apoptosis fold increase vs control (HepG-2 cells [2]): 6 fold; late apoptosis fold increase vs control (HepG-2 cells [2]): 21 fold; late apoptotic cells percentage (Q2) (HepG-2 cells [2]): 7.2%; caspase-3 level, fold increase compared to the control (caspase-3): 9.2 fold; caspase-7 level, fold increase compared to the control (caspase-7): 5.9 fold; Bcl-2 level, fold decrease compared to the control (Bcl-2): 2.5 fold; Bax level, fold increase compared to the control (Bax): 11.8 fold; G2/M arrest, fold increase compared to the control (HepG-2 cells [3]): ~1.9 fold; apoptotic sub-G1 cell population (HepG-2 cells [3]): 6.07%
COc1ccc(NC(=O)c2c(Nc3ccccc3)sc(C(=O)NN=Cc3cc(OC)c(OC)c(OC)c3)c2NC(C)=O)cc1 [Compound 23, 4-Acetamido-N-(p-methoxyphenyl)-2-phenylamino-5-[2-(3,4,5-trimethoxybenzylidene)hydrazinocarbonyl]thiophene-3-carboxamide]	6.46 ± 0.49	10.82 ± 0.065	10.8	5.21 ± 0.32	5.1	–
CNC(=O)c1cc(Oc2ccc(NC(=O)Nc3ccc(Cl)c(C(F)(F)F)c3)cc2)ccn1 [Sorafenib, reference compound]	–	–	4.43	–	–	IC50 (HCT-116 cells; HCT-116, read-out: IC50 against HCT-116 cells): 3.22 µM
